In the library only some 3.5% were active in any assay of this set; here they are far more common.
RGS4 block – human RGS4 inhibition | HEK293 M3R/RGS4 inducible, Fluo-4 calcium flux; stronger effect = higher value; triggered by carbachol at its EC20 | 310,000 compounds, 0.45% hits | B-score at 10 µM | AID 463165;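 active means B-score, a plate-corrected calcium signal, over three deviations above library mean, with baseline fluorescence within five deviations of library mean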;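 further: RGS4 expression induced by doxycycline in cells with stable M3 receptor; B-score is computed from the integrated fluorescence ratio over baseline after carbachol; higher B-score means a larger calcium signal and so more RGS4 inhibition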
Target sequence (P49798 whole entry, looked up): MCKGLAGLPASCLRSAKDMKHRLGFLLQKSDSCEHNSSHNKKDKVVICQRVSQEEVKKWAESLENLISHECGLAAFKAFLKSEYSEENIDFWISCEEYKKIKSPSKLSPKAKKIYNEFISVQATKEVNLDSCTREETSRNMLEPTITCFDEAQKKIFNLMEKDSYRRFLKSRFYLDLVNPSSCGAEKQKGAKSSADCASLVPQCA
RGS4 act – potentiators or activators of RGS4. HEK293 M3R/inducible RGS4, carbachol calcium flux Fluo4; stronger effect = lower value. B-score at 10 µM. 310,000 compounds, 0.92% hits;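 active means B-score of the integrated calcium signal more than 4 SD below the library mean, with starting fluorescence not abnormally high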;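 further: negative B-score means reduced calcium response which marks RGS4 activation or potentiation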
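test system = HEK293 cells with stable M3R and inducible RGS4 | schedule = recording 10 s baseline at 1 Hz, 100 s post-agonist | technique = Fluo4-AM (2 µM) calcium-flux fluorescence, kinetic read | measure = Agonist-evoked peak-minus-minimum fluorescence over baseline, integrated ratio, B score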
MrgX1 allo act – human MrgX1 positive allosteric modulation, primary screen | 310,000 compounds, 0.63% hits | MrgX1-HEK293, Fluo-4 calcium flux, FDSS; stronger effect = higher value | Q96LB2 | B-score at 10 µM | AID 588675;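 active means plate-corrected calcium response at least 3 library SD above typical, normal starting fluorescence, not activating the receptor alone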;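 further: compound read alongside a low EC10 to EC30 dose of BAM8-22 agonist; peak minus trough fluorescence over baseline measured at the second addition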
Target sequence (Q96LB2 whole entry, looked up): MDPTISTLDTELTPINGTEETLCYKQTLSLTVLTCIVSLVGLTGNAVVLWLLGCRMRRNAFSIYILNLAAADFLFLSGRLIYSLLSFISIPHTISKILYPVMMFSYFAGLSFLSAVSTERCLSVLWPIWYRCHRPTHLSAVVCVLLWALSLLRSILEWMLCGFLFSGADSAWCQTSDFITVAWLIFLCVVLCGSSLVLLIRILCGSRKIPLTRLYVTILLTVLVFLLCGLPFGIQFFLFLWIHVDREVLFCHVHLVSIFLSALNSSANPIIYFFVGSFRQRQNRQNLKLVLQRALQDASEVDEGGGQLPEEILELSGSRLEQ
MrgX1 antagonist – blocks BAM8-22 activation of human MrgX1 receptor. Q96LB2. MRGX1-HEK293 calcium flux, Fluo-4, BAM8-22 antagonism; stronger effect = lower value. B-score at 10 µM. 310,000 compounds, 1.3% hits. AID 588676;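 active means calcium-response B-score plate-corrected more than 3 library SD below zero, starting fluorescence within 5 deviations, no agonist response on first addition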;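 further: peak minus trough fluorescence over baseline after final BAM8-22 challenge near maximal dose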
MrgX1 agonist – agonists of human MrgX1 receptor. Q96LB2. MrgX1-HEK293 cells, Fluo-4 calcium fluorescence, agonist mode; stronger effect = higher value. B-score at 10 µM. 310,000 compounds, 0.44% hits. AID 588627;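 active means calcium response B-score plate-corrected fluorescence ratio at least 3 library SD, with starting fluorescence B-score inside 5 SD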
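Test system: HEK293 cells stably expressing human MrgX1 receptor; Input: fifteen thousand cells per well; Dosing: compound delivered in addition one of three; Schedule: overnight seeding, then 1 h dark dye loading; Technique: Fluo-4 NW calcium fluorescence; Measure: B-scored fluorescence response ratio; Controls: positive and negative controls per plate.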
RGS4 block valid – RGS4 inhibitor validation. shares compounds with RGS4 block. HEK293 M3R/RGS4, carbachol calcium Fluo-4 fluorescence; carbachol added at its EC20; 0 = buffer wells, 100 = carbachol control. calcium response, % at 10 µM. 1,700 compounds, 65% hits. AID 492999;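 active means duplicate-averaged calcium response above the buffer-only control mean plus 5 SD of those controls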;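 further: integrated fluorescence ratio F max minus min over baseline F0; higher response in RGS4-induced cells means RGS4 inhibition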
RGS4 uninduced – non-induced cell nonspecific activity of RGS4 inhibitors; HEK293 M3R non-induced, carbachol calcium Fluo-4; submaximal (EC20) carbachol stimulus; buffer wells 0%, carbachol control wells 100%; activity (percent), % at 10 µM; shares compounds with RGS4 block; 1,900 compounds, 20% hits; call rule not given here;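 further: RGS4 induction absent so cells express M3R without RGS4; higher means more calcium signal and flags a non-specific hit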
RGS4 inh ctr2 – signal in non-induced cells without carbachol, RGS4 inhibitor counter-screen; shares compounds with RGS4 block; 1,900 compounds, 22% hits; calcium response (agonist-mode artifact), % at 10 µM; HEK293 M3R/RGS4 non-induced, Fluo-4 calcium, no carbachol; normalised: buffer wells 0%, carbachol wells 100%;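 active means duplicate-averaged calcium rise in uninduced cells above buffer wells' mean plus 5 SD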
The depositor's hits bear a star; i = inactive; nt = no result given.

SMILES	RGS4 block	RGS4 act	MrgX1 allo act	MrgX1 antagonist	MrgX1 agonist	RGS4 block valid	RGS4 uninduced	RGS4 inh ctr2
CN1CCN(c2ccc(S(=O)(=O)N3CCCCC3)cc2NC(=O)COc2ccc(F)cc2)CC1	i	i	i	i	i	nt	nt	nt
Cc1c(C(=O)N2CCCCC2)c(S(=O)(=O)NCCc2ccc(S(N)(=O)=O)cc2)c(C)n1C	i	i	i	i	i	nt	nt	nt
CC1(C)COC(/C=C/c2ccc([N+](=O)[O-])cc2)=N1	5.68*	i	i	i	i	8.0%*	29.0%*	i
CCCn1c(/N=C/c2c[nH]c3ccccc23)nc2ccccc21	5.07*	i	i	i	i	8.0%*	i	i
CCc1cc(-c2[nH]ncc2-c2ccc3c(c2)OCO3)c(O)cc1O	i	i	i	i	i	nt	nt	nt
Cc1ccnc(SCC(=O)Nc2sccc2C#N)n1	i	i	i	i	i	nt	nt	nt
CC(=O)C1=C(O)C(=O)N(Cc2ccccc2)C1c1ccc([N+](=O)[O-])cc1 (centres undefined)	i	i	i	i	i	nt	nt	nt
OC(C#CCN1CCCCC1)(c1ccccc1)c1ccccc1	i	i	i	i	i	nt	nt	nt
COc1cccc(Nc2nc(NCCO)nc(N3CCCC3)n2)c1	i	i	i	i	i	nt	nt	nt
Cc1cc(OC(=O)c2ccccc2[N+](=O)[O-])c([N+](=O)[O-])c(=O)[nH]1	i	i	i	i	i	nt	nt	nt
O=C(NNC(=S)Nc1ccc(F)cc1F)c1ccco1	i	i	i	i	i	nt	nt	nt
CCC(=O)Nc1ccc2c(c1)nc(CCNC(=O)c1ccco1)n2C	i	i	i	i	i	nt	i	i
O=C1COc2ccc(C(=O)COc3ccc(Cl)cc3Br)cc2N1	i	i	i	i	i	nt	nt	nt
COc1cc2cc(CN(Cc3nnnn3Cc3ccco3)C3CCCCC3)c(=O)[nH]c2cc1OC	i	i	i	i	i	nt	nt	nt
O=S(=O)(Nc1ccc(O)c2ccccc12)c1cccs1	8.05*	i	i	i	i	37.0%*	i	i
CCN(CC)S(=O)(=O)c1ccc(OCC2CCCCO2)c([N+](=O)[O-])c1 (centres undefined)	i	i	i	i	i	nt	nt	nt
COc1ccccc1CN=C1NC(=O)C(CC(=O)Nc2ccc(OC)c(OC)c2)S1 (centres undefined)	5.64*	i	i	i	i	8.5%*	i	i
CCOC(=O)/C(=C/c1ccc(OC(=O)c2ccncc2)cc1)C(C)=O	7.63*	i	i	i	29.1*	27.5%*	41.5%*	16.0%*
COC(=O)C1CCN(Cc2cc(=O)oc3cc(C)c(Cl)cc23)CC1	11.7*	i	i	i	i	16.5%*	i	i
Cc1ccc(NC(=O)CNC(=O)Cn2cnc3sc(C)c(C)c3c2=O)cc1F	6.92*	i	i	i	i	19.0%*	47.5%*	i
O=C(NN=C1CCCC1)c1[nH]c2ccc(Br)cc2c1-c1ccccc1	13.3*	i	i	i	i	16.5%*	i	i
COc1cc(C2C3=C(CCCC3=O)Nc3c2c(C)nn3-c2cccc(C)c2)cc(OC)c1O (centres undefined)	6.34*	i	i	i	i	13.5%*	40.0%*	i
CCc1ccc2c(CN3CCC(C(=O)OC)CC3)cc(=O)oc2c1	7.23*	i	i	i	i	13.0%*	i	i
CCOc1ccc(-c2cn(-c3cccc(SC)c3)c(=O)[nH]2)cc1	i	i	i	i	i	nt	nt	nt
Cc1cc(C)c(S(=O)(=O)Nc2nnc(C(C)C)s2)c(C)c1	i	i	i	i	i	nt	nt	nt
SMILES	RGS4 block	RGS4 act	MrgX1 allo act	MrgX1 antagonist	MrgX1 agonist	RGS4 block valid	RGS4 uninduced	RGS4 inh ctr2
CC(C)Oc1ccc(/C(O)=C2/C(=O)C(=O)N(CCN3CCNCC3)C2c2cccc([N+](=O)[O-])c2)cc1 (centres undefined)	i	i	i	i	i	nt	nt	nt
Oc1ccc(C[C@@H]2CNCCN2CCC23CC4CC(CC(C4)C2)C3)cc1	i	i	i	i	i	nt	i	16.0%*
CSc1cccc(N=C2C(=O)Nc3ccccc32)c1	15.8*	i	i	i	32.5*	24.5%*	i	7.5%*
CC1C(C#N)=C(N)OC2=C1C(=O)CC(c1ccccc1)C2 (centres undefined)	i	i	i	i	i	nt	nt	nt
CCOc1ccc(NCc2nnc(SCc3ccc(Cl)cc3)n2-c2ccccc2)cc1	i	i	i	i	i	nt	i	i
O=C(c1ccc([N+](=O)[O-])cc1)N1CCSC1c1ccccc1 (centres undefined)	i	i	i	i	i	nt	nt	nt
O=c1[nH]c(-c2ccc(F)cc2)nc2c1sc(=S)n2-c1ccccc1	i	i	i	i	i	nt	nt	nt
C=CCOc1nc2sc(C)c(C)c2c(=O)n1-c1ccccc1	6.04*	i	i	i	i	i	i	i
COc1ccc(N2C(=O)CC(Sc3ncn[nH]3)C2=O)c(OC)c1 (centres undefined)	12.4*	i	i	i	i	21.5%*	i	i
CCn1nc(NS(=O)(=O)c2ccc([N+](=O)[O-])cc2)c2cc3ccccc3nc21	i	i	i	i	i	nt	i	i
Cc1cc(NC(=O)CSc2ncnc3sc(C)c(C)c23)no1	i	i	i	i	i	nt	nt	nt
COc1ccccc1N(CC(O)CN1CCCCC1)S(=O)(=O)c1ccc(C)cc1 (centres undefined)	i	i	i	i	i	nt	nt	nt
COc1cc(C(C(=O)NC2CCCCC2)N(C(=O)Cc2c[nH]c3ccccc23)c2ccc(C)cc2)cc(OC)c1OC (centres undefined)	i	i	i	i	i	i	i	i
COCCNC(=S)N(CCN(C)C)Cc1cc2cc3c(cc2[nH]c1=O)OCO3	i	i	i	i	i	nt	nt	nt
CC(C)(C)N(Cc1ccccc1)C(=O)CSc1nc2ccccc2c(=O)[nH]1	i	i	i	i	i	nt	nt	nt
CCOC(=O)c1c(NC(=O)CC2SC(N)=NC2=O)sc2c1CCC(C)C2 (centres undefined)	i	i	i	i	i	nt	nt	nt
[O-]/C(=C(\C(=S)NCc1ccccc1)[n+]1ccccc1)c1ccc(Cl)cc1	i	i	i	i	i	nt	nt	nt
